Shown are actives, neighbours in structure and some others; about 2.2% of the full set was active somewhere.
PAD4 FP inh: inhibitors of human PAD4 | recombinant PAD4, RCA probe fluorescence polarization | Q9UM07 | 330,000 tested, 0.41% active | inhibition, % at 6.36 µM;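 active = percent inhibition above a cutoff equal to the mean of all tested compounds plus 3 SD, cut at about 15% in these data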;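 also: 0% = PAD4 with RCA probe and DMSO and 100% = probe without PAD4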
UBC13 inh: inhibitors of human UBC13 polyubiquitin chain formation. P61088. TR-FRET. inhibition, % at 20 µM. 330,000 tested, 0.47% active. AID 485273; in the data active = inhibition above about 45%, passing the limit was not always enough
Apaf1 inhib: inhibitors of human Apaf-1 apoptosome | inhibition, % at 20 µM | reconstituted apoptosome caspase-3 activity, DEVD-Rh110 fluorescence | 330,000 tested, 0.71% active | O14727; active = inhibition of at least 40% at 20 µM;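 also: plate controls were DMSO wells for no effect and DEVD-CHO caspase inhibitor wells for full effect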
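Material: reconstituted apoptosome with Apaf-1, cytochrome c, caspase-9, procaspase-3, dATP / Buffer or medium: pH 7.5 Hepes buffer with CHAPS, BSA, DTT / Also added: cytochrome c with DEVD-Rh110 / Schedule: compound with Apaf-1, dATP, procaspase-3 30 min, then 50 min reaction, room temperature / Technique: rhodamine 110 fluorescence at Ex 480/Em 540 nm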
GSTO1 inh: counter-screen for RBBP9 inhibitors: inhibitors of human GSTO1; P78417; recombinant GSTO1, activity-based probe fluorescence polarization; inhibition, % at 5.96 µM; 300,000 tested, 1.1% active;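 active = inhibition above the campaign mean inhibition plus 3 SD, cut at about 35% in these data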;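 also: 0% = GSTO1-1 with DMSO and 100% = wells lacking GSTO1-1 enzyme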
Target sequence (P78417 whole entry, looked up): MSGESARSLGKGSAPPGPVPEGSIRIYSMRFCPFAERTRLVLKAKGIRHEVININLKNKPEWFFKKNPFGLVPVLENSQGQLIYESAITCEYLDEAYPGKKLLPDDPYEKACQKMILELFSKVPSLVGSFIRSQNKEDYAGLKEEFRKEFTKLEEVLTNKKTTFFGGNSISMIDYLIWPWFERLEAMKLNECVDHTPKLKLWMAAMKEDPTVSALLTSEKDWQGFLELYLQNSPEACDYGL
Rin1 Abl inh: human Rin1-Abl interaction inhibition; P00519+Q13671; TR-FRET Rin1/Abl binding, biochemical; inhibition, % at 7.35 µM; 360,000 tested, 0.4% active; in the data active = inhibition above about 5%, passing the limit was not always enough
SUMO HTRF inh: inhibitors of human SUMOylation (UBC9); P63279; HTRF SUMOylation assay, SAE1/SAE2 + UBC9, in vitro; inhibition, % at 35 µM; 290,000 tested, 0.36% active; in the data active = inhibition above about 50%, passing the limit was not always enough
Target sequence (P63279 whole entry, looked up): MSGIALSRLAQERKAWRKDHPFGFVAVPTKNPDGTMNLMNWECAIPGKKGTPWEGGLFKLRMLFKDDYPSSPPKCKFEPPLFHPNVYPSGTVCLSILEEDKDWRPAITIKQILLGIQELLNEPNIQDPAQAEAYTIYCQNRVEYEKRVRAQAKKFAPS
GSTO1 inh conf: GSTO1 (human) inhibition, confirmation; shares compounds with GSTO1 inh; recombinant GSTO1, probe fluorescence polarization; inhibition, % at 5.96 µM; 2,400 tested, 54% active; AID 2176;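 active = inhibition above the primary screen's cutoff, its mean inhibition plus 3 SD, cut at about 35% in these data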;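 also: loss of polarization as inhibitors block binding of rhodamine sulfonate ester activity probe; 0% = GSTO1 with DMSO and 100% = wells lacking GSTO1 enzyme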
GSTO1 recomb ABPP: inhibitors of recombinant human GSTO1. shares compounds with GSTO1 inh. gel ABPP SE-Rh probe fluorescence. inhibition, % at 1 µM. 130 tested, 30% active. AID 463110;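 active = inhibition of the enzyme GSTO1 above about 75%, limit read from the data; inactive = inhibition below that limit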
Numbers without * were called inactive.

Results for c1ccc(-c2ccc(C3=Nn4c(Cn5nnc6ccccc65)nnc4SC3)cc2)cc1 ?
PAD4 FP inh: -7; UBC13 inh: -24; Apaf1 inhib: 27; GSTO1 inh: 56*; Rin1 Abl inh: -1; SUMO HTRF inh: -15; GSTO1 inh conf: -9

What do the screens show for `CN(C)C(=O)c1cc(C(=O)c2ccccc2)c[nH]1`?
PAD4 FP inh: 2; UBC13 inh: 1; Apaf1 inhib: 6; GSTO1 inh: 67*; Rin1 Abl inh: 0; SUMO HTRF inh: 22; GSTO1 inh conf: 2

What do the screens show for `Cc1ccccc1NS(=O)(=O)c1ccc(F)cc1`?
PAD4 FP inh: 0; UBC13 inh: -5; Apaf1 inhib: -10; GSTO1 inh: 1; Rin1 Abl inh: 3; SUMO HTRF inh: 19

What do the screens show for `Cc1ccc(S(=O)(=O)N(C(=O)c2ccncc2)c2ccc(OC(=O)c3ccncc3)c3ccccc23)cc1`?
PAD4 FP inh: -7; UBC13 inh: 1; Apaf1 inhib: 2; GSTO1 inh: 43*; Rin1 Abl inh: -2; SUMO HTRF inh: -6; GSTO1 inh conf: 3

What do the screens show for `NC(=O)N/N=C/c1coc2ccc(O)cc2c1=O`?
PAD4 FP inh: 2; UBC13 inh: -12; Apaf1 inhib: 5; GSTO1 inh: 70*; Rin1 Abl inh: -6; SUMO HTRF inh: 8; GSTO1 inh conf: 20

Results for O=C(O)c1ccc(NC2=C/C(=N/S(=O)(=O)c3cccs3)c3ccccc3C2=O)cc1 ?
Rin1 Abl inh: -1

What do the screens show for `O=C1/C(=C/C=C/c2ccco2)SC(=S)N1c1ccc(O)cc1`?
PAD4 FP inh: -14; UBC13 inh: 45; Apaf1 inhib: 12; GSTO1 inh: 46*; Rin1 Abl inh: 5.7*; SUMO HTRF inh: 64*; GSTO1 inh conf: 24

What do the screens show for `Oc1c(C=NCc2ccc(F)cc2)[nH]c2ccc(Br)c(Cl)c12`?
PAD4 FP inh: -17; UBC13 inh: -20; Apaf1 inhib: 31; GSTO1 inh: 48*; SUMO HTRF inh: 13; GSTO1 inh conf: 9

How did Cc1ccc(S(=O)(=O)N2CCCCC2)cc1NS(=O)(=O)c1cccc(C(=O)O)c1 do in these assays?
PAD4 FP inh: 2; UBC13 inh: -3; Apaf1 inhib: 8; GSTO1 inh: 39*; Rin1 Abl inh: 3; SUMO HTRF inh: -4; GSTO1 inh conf: 32

What do the screens show for `O=C(CN1C(=O)c2cccnc2Oc2ccc(Cl)cc21)NCCC1=CCCCC1`?
PAD4 FP inh: 1; UBC13 inh: 1; Apaf1 inhib: 7; GSTO1 inh: -6; Rin1 Abl inh: -3

Results for CN(C)c1cccc2c(S(=O)(=O)N3CCOCC3)cccc12 ?
PAD4 FP inh: -4; UBC13 inh: 10; Apaf1 inhib: -3; GSTO1 inh: 5; Rin1 Abl inh: 1; SUMO HTRF inh: 31

What do the screens show for `COc1cccc(N2CCN(C(C)C(=O)NC34CC5CC(CC(C5)C3)C4)CC2)c1` (centres undefined)?
PAD4 FP inh: -2; UBC13 inh: 5; Apaf1 inhib: 28; GSTO1 inh: -2; Rin1 Abl inh: 2; SUMO HTRF inh: 3

How did CCOc1cc(CNc2ccc(N3CCOCC3)cc2)cc(Br)c1OCC do in these assays?
PAD4 FP inh: 6; UBC13 inh: 6; Apaf1 inhib: 8; GSTO1 inh: 4; Rin1 Abl inh: -2; SUMO HTRF inh: 34

What do the screens show for `COc1ccccc1N(C(=O)CCl)c1cn(C(C)=O)c2ccccc12`?
PAD4 FP inh: 4; UBC13 inh: 5; Apaf1 inhib: -14; GSTO1 inh: 71*; Rin1 Abl inh: 0; SUMO HTRF inh: 10; GSTO1 inh conf: 79*; GSTO1 recomb ABPP: 14

Results for Nc1ccc(N(c2ccccc2)c2ccc(N)cc2)cc1 ?
PAD4 FP inh: -7; UBC13 inh: -2; Apaf1 inhib: 30; GSTO1 inh: 43*; Rin1 Abl inh: 3; SUMO HTRF inh: -10; GSTO1 inh conf: 9

What do the screens show for `CC(C)=NOc1cc(NC(=O)CCl)cc([N+](=O)[O-])c1`?
PAD4 FP inh: 1; UBC13 inh: -9; Apaf1 inhib: 10; GSTO1 inh: 80*; Rin1 Abl inh: 0; SUMO HTRF inh: 4; GSTO1 inh conf: 100*

Screens from PubChem.
